Results: ChEMBL document CHEMBL1140901, “Discovery of novel arylethynyltriazole ribonucleosides with selective and effective antiviral and antiproliferative activity” (J Med Chem, 2009)
Active and inactive are the calls of the source. The calls are words filed in the database; no cut-off is given here.

Tests used:
Hepatitis C virus [1] = test: Antiviral activity against HCV in human HuH5.2 cells assessed as inhibition of replicon replication; assay type: functional, organism-based, Hepacivirus hominis; details: Huh-5-2
Summary of the method: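 Huh-5-2 replicon cells seeded 5000/well in DMEM with 2% FCS and 250 µg/mL G418. After 24 h at 37 °C, 3-fold serial dilutions given in DMEM without G418. Incubated 4 days at 37 °C. Replicon read as luciferase activity (Steady-Glo). EC50 is 50% inhibition of replication; mean ± SE, n ≥ 3.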

[2] = Cytotoxicity against human HuH5.2 cells; assay type: cell-based, Huh-5-2
Summary of the method: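 Huh-5-2 replicon cells were seeded at 5000/well in DMEM with 2% FCS and 250 µg/mL G418 and kept 24 h at 37 °C (5% CO₂). They were then exposed to 3-fold serial dilutions in medium without G418 for 4 days at 37 °C. CC₅₀ is the µM concentration inhibiting Huh cell proliferation by 50%, given as mean ± SE (n ≥ 3).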

Hepatitis C virus [3] = test: Antiviral activity against HCV in human Huh9.13 cells assessed as inhibition of replicon replication; assay type: functional, organism-based, Hepacivirus hominis
Summary of the method: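 Huh-9-13 replicon cells seeded 5000/well in DMEM with 2% FCS and 1000 µg/mL G418. After 24 h at 37 °C, 3-fold serial dilutions given without G418 for 4 days. Cells washed and lysed, replicon RNA quantified by real-time PCR. EC50 is 50% drop in HCV RNA versus untreated control; mean ± SE, n ≥ 3.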

[4] = Cytotoxicity against human Huh-9-13 cells; assay type: cell-based
Summary of the method: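 Huh-9-13 replicon cells were seeded at 5000/well in DMEM with 2% FCS and 1000 µg/mL G418 and incubated 24 h at 37 °C. They then received 3-fold serial compound dilutions in G418-free medium for 4 days at 37 °C. CC₅₀ is the µM concentration inhibiting Huh cell proliferation by 50%, given as mean ± SE (n ≥ 3).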

Hepatitis C virus [5] = test: Antiviral activity against HCV in human HuH6 cells assessed as inhibition of replicon replication; assay type: functional, organism-based, Hepacivirus hominis; details: HuH-6
Summary of the method: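 Huh-6 replicon cells seeded 15 000/well and treated with serial compound dilutions as for Huh-9-13. Incubated 3 days at 37 °C, then lysed in cells-to-cDNA buffer. Replicon RNA quantified by real-time PCR. EC50 is 50% drop in HCV RNA versus untreated control; mean ± SE, n ≥ 3.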

[6] = Cytotoxicity against human HuH6 cells; assay type: cell-based
Summary of the method: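 Huh-6 replicon cells were seeded at 15 000/well, handled as for Huh-9-13 (2% FCS DMEM, 3-fold serial dilutions without G418), and incubated 3 days at 37 °C. CC₅₀ is the µM concentration inhibiting Huh cell proliferation by 50%, given as mean ± SE (n ≥ 3).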

MIA PaCa-2 [7] = test: Antiproliferative activity against human MIAPaCa2 cells by MTT assay; assay type: functional, cell-based
Summary of the method: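 MiaPaCa-2 pancreatic cancer cells in DMEM with 10% FBS, seeded at 15 000/well and allowed to attach overnight. Medium was then replaced with fresh medium containing compound, or medium alone as control. Cells were incubated for 48 h at 37 °C with 5% CO₂, and viable cells were counted by MTT colorimetric assay.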

MIA PaCa-2 [8] = test: Antiproliferative activity against human MIAPaCa2 cells after 2 days by MTT assay; assay type: functional
Summary of the method: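 MiaPaCa-2 cells in DMEM with 10% FBS, seeded 15 000/well and left to attach overnight. Medium then replaced with compound at different concentrations, untreated medium as control. Incubated 48 h at 37 °C, 5% CO2. Viable cells read by MTT colorimetric assay.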

MIA PaCa-2 [9] = test: Induction of apoptosis in human MIAPaCa2 cells assessed as increase in caspase 3/7 activation after 48 hrs; assay type: functional
Summary of the method: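 MiaPaCa-2 cells seeded 15 000/well; 24 h later treated 48 h. Caspase-3/7 measured by cleavage of fluorogenic Z-DEVD-R110 substrate (Apo-ONE reagent). Reagent incubated 30 min at room temperature, then fluorescence read. Triplicate; mean ± SE, n = 3.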

MIA PaCa-2 [10] = test: Cell clycle arrest in human MIAPaCa2 cells assessed as increase in sub-G1/G0 fraction after 48 hrs by flow cytometry analysis; assay type: functional
Summary of the method: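 MiaPaCa-2 cells seeded at 10⁶ per 10 cm dish and left overnight. Treated 48 h, untreated as negative control. Cells trypsinised, fixed overnight in cold 70% ethanol at 4 °C, treated with RNase (500 µg/mL) and stained with propidium iodide (50 µg/mL). Sub-G1/G0 ratio read by flow cytometry on 10⁶ cells. Run in triplicate.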

MIA PaCa-2 [11] = test: Induction of apoptosis in human MIAPaCa2 cells assessed as increase in DNA/histone nucleosome release into cytoplasm after 48 hrs by ELISA; assay type: functional
Summary of the method: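 MiaPaCa-2 cells seeded 15 000/well for 24 h, then treated 48 h, untreated as control. Lysate supernatant captured on streptavidin plate with biotin anti-histone and peroxidase anti-DNA antibodies, 2 h at room temperature. After washing, peroxidase substrate added for 20 min, read at 405/490 nm. Result given as fold absorbance over control. Triplicate.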

MIA PaCa-2 [12] = test: Antitumor activity against human MIAPaCa2 cells transfected mouse assessed as reduction of tumor volume at 150 mg/kg, ip administered every 3 days for 4 weeks measured after 2 weeks; assay type: functional; design: scale not given: the % may be the effect or the level left; details: route intraperitoneal
Summary of the method: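 Male nude mice, 6 weeks old, inoculated subcutaneously with about 1 × 10⁷ MiaPaCa-2 cells plus 0.1 mL Matrigel. At 100 mm³ tumours, mice randomised; untreated mice served as control; five per group. Tumour volume measured weekly as length × width × depth × 0.5236. Mean ± SE, Student's t test.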

Compound | EC50 (Hepatitis C virus [1]) | CC50 [2] | EC50 (Hepatitis C virus [3]) | CC50 [4] | EC50 (Hepatitis C virus [5]) | CC50 [6] | Activity (MIA PaCa-2 [7]) | inhibition (INH) (MIA PaCa-2 [8]) | fold change (FC) (MIA PaCa-2 [9]) | fold change (FC) (MIA PaCa-2 [10]) | fold change (FC) (MIA PaCa-2 [11]) | Activity (MIA PaCa-2 [12])
NC(=O)c1nc(C#Cc2ccc(F)cc2)n(COCCO)n1 | 72.3 µM | > 160 µM | 125 µM | > 160 µM | 95.3 µM | 132 µM | – | – | – | – | – | –
NC(=O)c1nc(C#Cc2ccccc2)n(COCCO)n1 | 62.9 µM | > 170 µM | > 164 µM | > 170 µM | 112 µM | > 170 µM | – | – | – | – | – | –
COC(=O)c1nc(C#CC2(O)CCCC2)n([C@@H]2O[C@H](COC(C)=O)[C@@H](OC(C)=O)[C@H]2OC(C)=O)n1 | 52.3 µM | > 105 µM | 54.3 µM | > 105 µM | 25.1 µM | > 105 µM | – | – | – | – | – | –
NC(=O)c1nc(C#Cc2ccc(C(F)(F)F)cc2)n(COCCO)n1 | 14.1 µM | – | 36.7 µM | 79 µM | 50.8 µM | 87.5 µM | inactive | – | – | – | – | –
NC(=O)c1nc(C#Cc2ccc(C(F)(F)F)cc2)n([C@@H]2O[C@H](CO)[C@@H](O)[C@H]2O)n1 | 17.7 µM | 82.5 µM | 19.4 µM | > 120 µM | 43.7 µM | > 120 µM | – | – | – | – | – | –
NC(=O)c1ncn([C@@H]2O[C@H](CO)[C@@H](O)[C@H]2O)n1 [RIBAVIRIN] | 28.7 µM | – | 84 µM | 229 µM | 33 µM | > 100 µM | – | – | – | – | – | –
Nc1ccn([C@@H]2O[C@H](CO)[C@@H](O)C2(F)F)c(=O)n1 [GEMCITABINE] | – | – | – | – | – | – | – | 29% | 2 | – | – | –
COC(=O)c1nc(C#Cc2ccc(C(F)(F)F)cc2)n([C@@H]2O[C@H](COC(C)=O)[C@@H](OC(C)=O)[C@H]2OC(C)=O)n1 | – | – | – | – | – | – | – | 59% | 6.8 | 3 | 3 | 60%
